Experimental data: ChEMBL document CHEMBL1156229, “Pharmacophore development and application toward the identification of novel, small-molecule autotaxin inhibitors” (J Med Chem, 2010)
Active and inactive are the calls of the source. No cut-off for these calls is given here.

Columns and labels:
Autotaxin [1] = biological target: T1, Autotaxin (Homo sapiens, UniProt Q13822); experiment: Inhibition of human recombinant C-terminal FLAG-tagged autotaxin expressed in baculovirus-infected Sf9 cells assessed as FS-3 hydrolysis at 10 uM relative to control
Outline: (§1)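 Single-dose screen: inhibitor 10 μM final, purified recombinant human ATX 8.3 nM, FS-3 1 μM, fatty acid free BSA 30 μM in Tris pH 8 buffer (1 mM MgCl2, 1 mM CaCl2, 3 mM KCl, 140 mM NaCl), 37 °C. Fluorescence (ex 485/em 538) read every 2 min; percent activity vs vehicle after no-ATX subtraction at 1 h; mean ± SD of three wells.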

Autotaxin [2] = biological target: T1, Autotaxin; experiment: Inhibition of human recombinant C-terminal FLAG-tagged autotaxin expressed in baculovirus-infected Sf9 cells using lysophosphatidylcholine as substrate assessed as choline release by Amplex red reagent assay
Outline: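 LPC 16:0 100 μM with purified human ATX 8.3 nM and inhibitor 10 μM final, 30 μM fatty acid free BSA, 50 mM Tris/5 mM CaCl2 pH 7.4, 37 °C. Choline detected by choline oxidase 0.1 U/mL, HRP 1 U/mL, Amplex Red 10 μM; fluorescence ex 560/em 590 every 2 min, percent of vehicle at 1 h after no-ATX subtraction; mean ± SD of three wells.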

Autotaxin [3] = biological target: T1, Autotaxin; experiment: Inhibition of autotaxin at 10 uM; outline: as §1
Autotaxin [4] = biological target: T1, Autotaxin; experiment: Inhibition of human recombinant C-terminal FLAG-tagged autotaxin expressed in baculovirus-infected Sf9 cells assessed as FS-3 hydrolysis
Outline: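 Dose response: final inhibitor 30, 10, 3, 1, 0.3, 0.1, 0.03 μM, plus 0.01 and 0.003 μM for some compounds; purified human ATX 8.3 nM, 1 μM FS-3, 30 μM fatty acid free BSA, Tris pH 8 buffer, 37 °C. Fluorescence ex 485/em 538 every 2 min; percent activity vs vehicle at 1 h after no-ATX background subtraction; mean of three wells.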

| Compound | inhibition (Autotaxin [1]) [%] | inhibition (Autotaxin [2]) | inhibition (Autotaxin [3]) [%] | IC50 (Autotaxin [4]) [µM] |
| --- | --- | --- | --- | --- |
| O=S(=O)(O)c1cc(O)c2ccc(Nc3ccc4c(O)cc(S(=O)(=O)O)cc4c3)cc2c1 | 11 | Active | – | – |
| O=[As](O)(O)c1ccc(Cc2ccc([As](=O)(O)O)cc2)cc1 | – | – | 98 | – |
| CCn1cc(C(=O)O)c(=O)c2cnc(N3CCN(C(=S)Nc4cc(Cl)cc(Cl)c4)CC3)nc21 | – | – | 100 | – |
| CC1=NN(c2ccc(/C=C/c3ccc(NC(=O)Nc4ccc(/C=C/c5ccc(N6N=C(C)C(/N=N/c7ccccc7C(=O)O)C6=O)cc5S(=O)(=O)O)c(S(=O)(=O)O)c4)cc3S(=O)(=O)O)c(S(=O)(=O)O)c2)C(=O)C1/N=N/c1ccccc1C(=O)O (stereo unspecified) | 13 | Active | – | – |
| COc1c(C=O)c(O)cc2c1C(=O)c1ccccc1C2=O | – | – | 70 | – |
| Cc1cccc(/N=N/c2c(S(=O)(=O)O)cc3cc(NC(=O)Nc4ccc5c(O)c(/N=N/c6ccc7cc(S(=O)(=O)O)ccc7c6)c(S(=O)(=O)O)cc5c4)ccc3c2O)c1 | 80 | – | – | 12 |
| O=C(Nc1cc(S(=O)(=O)O)cc2cc(S(=O)(=O)O)c(/N=N/c3cc(Nc4nc(O)nc(Nc5ccc(S(=O)(=O)O)cc5)n4)ccc3S(=O)(=O)O)c(O)c12)c1ccccc1 | 76 | – | – | 7.3 |
| Cc1ccc(/N=N/c2c(S(=O)(=O)O)cc3cc(NC(=O)Nc4ccc5c(O)c(/N=N/c6ccc7cc(S(=O)(=O)O)ccc7c6)c(S(=O)(=O)O)cc5c4)ccc3c2O)c(C)c1 | 67 | – | – | 18.6 |
| Nc1ccc(C(=O)Nc2ccc(C(=O)Nc3ccc4c(O)cc(S(=O)(=O)O)cc4c3)cc2)cc1 | 40 | Active | – | – |
| O=C(Nc1ccc(C(=O)Nc2cc(S(=O)(=O)O)cc3cccc(S(=O)(=O)O)c23)cc1)Nc1ccc(C(=O)Nc2cc(S(=O)(=O)O)cc3cccc(S(=O)(=O)O)c23)cc1 | -5 | Active | – | – |
| Cc1ccccc1/N=N/c1c(S(=O)(=O)O)cc2cc(NC(=O)Nc3ccc4c(O)c(/N=N/c5ccc6cc(S(=O)(=O)O)ccc6c5)c(S(=O)(=O)O)cc4c3)ccc2c1O | 71 | – | – | 11.6 |
| COc1ccccc1/N=N/c1c(S(=O)(=O)O)cc2cc(NC(=O)Nc3ccc4c(O)c(/N=N/c5ccc(S(=O)(=O)O)cc5C)c(S(=O)(=O)O)cc4c3)ccc2c1O | 59 | – | – | 18.2 |
| Cc1cc(-c2ccc(/N=N/c3c(N)c(S(=O)(=O)O)cc4cc(S(=O)(=O)O)ccc34)c(C)c2)ccc1/N=N/c1cc(S(=O)(=O)O)c2ccccc2c1N | 68 | – | – | 13.4 |
| Nc1ccc2cc(S(=O)(=O)O)cc(O)c2c1/N=N/c1ccc(-c2ccc(/N=N/c3c(S(=O)(=O)O)cc4cc(S(=O)(=O)O)c(/N=N/c5ccc([N+](=O)[O-])cc5)c(N)c4c3O)cc2)cc1 | 57 | – | – | 17.4 |
| COc1cc(/N=N/c2cc(S(=O)(=O)O)cc3cc(S(=O)(=O)O)cc(O)c23)c(C)cc1/N=N/c1c(S(=O)(=O)O)cc2cc(Nc3ccccc3)ccc2c1O | 53 | – | – | 37.6 |
| O=S(=O)([O-])c1cccc2c1c(Nc1ccccc1)cc1c2nc2cc(S(=O)(=O)O)c(Nc3ccccc3)cc2[n+]1-c1ccccc1 | 51 | – | – | 9.3 |
| O=C(Nc1ccc2cc(S(=O)(=O)O)ccc2c1)c1ccc(/N=N/c2c(S(=O)(=O)O)cc3cc(S(=O)(=O)O)cc(NC(=O)c4ccccc4)c3c2O)cc1 | 72 | – | – | 8.9 |
